Screens (PubChem)
Kir21 block = blocks the mouse Kir2.1 inward-rectifier potassium channel; P35561; HEK293-Kir2.1, FluxOR thallium flux fluorescence; hits give low values; B-score at 10 µM; 310,000 tested, 0.85% active;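 active = fluorescence ratio B-score at or below minus 3 SD of library scores, with starting-brightness B-score within 2 SD, cut at about -4.2 in these data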;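 note: channel flux triggered by added potassium and thallium sulfate stimulus; B-score of peak minus minimum fluorescence over baseline after thallium stimulus; more negative B-score means stronger Kir2.1 block with less thallium influx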
KCNK9 inh = blocks the human KCNK9 two-pore domain potassium channel; Q9NPC2; HEK293 KCNK9, FluxOR thallium flux fluorescence; hits give low values; B-score at 10 µM; 310,000 tested, 1.2% active; AID 488922;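 active = ratio B-score over 3 SD below the library mean, with starting fluorescence within 5 SD of its mean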;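 note: negative B-score means less thallium flux so channel inhibition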
KCNQ1 pot = human KCNQ1 channel potentiation or activation | CHO-K1 KCNQ1, thallium flux FluxOR fluorescence; hits give high values | AID 2648 | B-score at 10 µM | 310,000 tested, 0.35% active;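 active = fluorescence ratio B-score, a plate-corrected score, at least three library SD, with initial intensity B-score within 5 SD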
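assay system = CHO-K1 cells stably expressing KCNQ1 | medium = assay buffer, equal DMSO in all wells | timing = 37 °C overnight plating, 90-min dark dye load, 20-min compound pretreatment | measured by = kinetic FluxOR thallium fluorescence, 10-s 1-Hz baseline, 110-s post-stimulus read | measure = fluorescence change relative to baseline, converted to B score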
KCNQ1 block = inhibitors of human KCNQ1 potassium channel | 310,000 tested, 1.3% active | CHO-K1 KCNQ1, FluxOR thallium flux fluorescence; hits give high values | AID 2642 | B-score at 10 µM;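 active = compounds whose thallium flux B-score, printed positive for inhibition, exceeds three library SD while starting fluorescence stays within three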;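 note: channel opened by potassium depolarization with thallium stimulus after 20 min compound exposure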
KCNK3 block = human KCNK3 channel inhibition, primary screen | CHO-KCNK3 thallium flux, FluxOR fluorescence; hits give low values | O14649 | 340,000 tested, 0.84% active | B-score at 10 µM | AID 602410;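 active = B-score under library mean minus 4 SD, starting fluorescence ratio at most library mean plus 5 SD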;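 note: more negative B-score means stronger inhibition of thallium flux through KCNK3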
Target sequence (O14649 whole entry, looked up): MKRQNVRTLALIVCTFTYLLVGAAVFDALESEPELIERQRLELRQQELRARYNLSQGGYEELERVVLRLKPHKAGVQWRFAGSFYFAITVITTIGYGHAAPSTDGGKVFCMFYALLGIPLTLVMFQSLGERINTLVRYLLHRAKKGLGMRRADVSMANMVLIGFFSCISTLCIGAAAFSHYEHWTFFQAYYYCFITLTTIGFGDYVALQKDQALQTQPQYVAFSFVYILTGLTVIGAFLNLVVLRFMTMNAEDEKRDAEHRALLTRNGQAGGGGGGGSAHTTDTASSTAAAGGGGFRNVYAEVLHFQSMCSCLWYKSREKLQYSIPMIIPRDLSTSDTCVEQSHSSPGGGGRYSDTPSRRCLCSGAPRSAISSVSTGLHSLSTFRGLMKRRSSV
hERG protect = compounds protecting human hERG from proarrhythmic drug block; 310,000 tested, 0.51% active; Q12809; AID 1511; activation (rescue from dofetilide block), less the hit threshold, % at 10 µM; CHO-hERG, FluxOR thallium flux, dofetilide IC70 present;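 active = activation above the mean of controls blocked by dofetilide plus 5 SD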;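 note: thallium influx through hERG after potassium depolarization seen as dye fluorescence rise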
* hit, by the source's call; i = inactive; nt = no result given. Sampled rows, rich in hits. Any-hit rate of the full collection: about 3.7%.

SMILES	Kir21 block	KCNK9 inh	KCNQ1 pot	KCNQ1 block	KCNK3 block	hERG protect
CC1(C)Cc2cccc(OCC(=O)OCC(=O)c3ccccc3)c2O1	nt	nt	nt	nt	i	nt
CCN(CC)CCN1C(=O)c2ccccc2NC1c1ccccc1F (stereo not drawn)	0.88	i	i	i	i	5.1*
CC1CCC(C(C)C)C(OC(=O)C[n+]2cc(-c3ccc(Cl)cc3)n3c2CCCCC3)C1 (stereo not drawn)	-8.58*	i	i	6*	-9.79*	-25.4
COc1ccc(CN2C(=O)c3ccccc3C(/C=N\OCc3ccc(F)cc3)C2=O)cc1 (stereo not drawn)	0.26	i	i	10*	i	-13.0
O=[N+]([O-])c1c(NCCCO)cc(Sc2ccc(Cl)cc2)c2nonc12	-1.63	i	i	i	i	-12.0
CC(C)COc1ccc(-c2nnc(-c3ccco3)o2)cc1	0.03	i	i	i	i	-3.7
NNC(=O)C1SCCN1S(=O)(=O)c1ccc(Cl)cc1 (stereo not drawn)	0.21	i	i	i	i	-8.1
O=C1c2ccccc2C(O)N1Cc1ccco1 (stereo not drawn)	-0.89	i	i	i	i	-7.2
CN(C)c1ncc(C2=C(Cl)C(=O)C(N3CCCC3)=C(Cl)C2=O)s1	-1.27	i	i	7*	i	-46.1
Cc1cccc(C(=O)Nc2cccc(C(=O)Nc3cc(C)ccn3)c2)c1	-0.11	i	i	i	i	-8.1
COC(=O)CNC(c1ccccc1Cl)c1cc(Br)ccc1NS(=O)(=O)c1ccc(C)cc1 (stereo not drawn)	-1.82	-6.82*	i	i	i	-13.2
O=C(C[n+]1cc(-c2ccccc2)n2c1CCCCC2)c1ccc(Cl)cc1	0.74	i	i	i	i	-9.0
COc1ccccc1CCC(=O)Nc1cccc(S(=O)(=O)N2CCCCCC2)c1	-1.39	i	i	6*	i	-12.7
COc1ccccc1N1C(=O)C2C(C(=O)c3ccccc3)=NN(c3ccc(C)cc3)C2C1=O (stereo not drawn)	0.2	i	i	6*	i	-10.3
Cc1cccc(CN(CC(=O)N/N=C/c2ccco2)S(=O)(=O)c2ccc(Cl)cc2)c1	1.98	i	i	9*	i	-12.0
Cc1c(C)c2ccc(OCC(=O)Nc3ccccn3)c(C)c2oc1=O	2.54	i	i	i	i	-1.3
CC(=O)Oc1c(-c2ccc(Br)o2)oc2ccccc2c1=O	-0.31	i	113*	i	i	40.0*
FC(F)(F)c1ccc(N2CCOCC2)c(Nc2nc3ccccc3n3cnnc23)c1	0.63	-7.15*	i	i	i	-3.8
O=C(COC(=O)/C=C/c1ccc2c(c1)OCO2)NC1CC1	1.59	i	i	i	i	5.4*
CCc1c(O)nc(SCC(=O)Nc2ccc(OC)cc2)n(C2CCCCC2)c1=O	1.23	i	i	i	i	-16.2
CON(C)S(=O)(=O)c1cccc(C(=O)Nc2cccc(S(=O)(=O)NC3=NCCCCC3)c2)c1	nt	nt	nt	nt	i	nt
Cn1ccnc1Sc1cc(NCCCO)c([N+](=O)[O-])c2nonc12	-2.79	i	i	6*	i	-30.6
Cc1ccccc1OCCNc1cc(N2CCCCC2)ccc1[N+](=O)[O-]	-0.36	-7.04*	i	i	i	-3.6
CCN1C(=O)/C(=C/c2cn(-c3ccccc3)nc2-c2cccnc2)SC1=S	nt	nt	nt	nt	-10.3*	nt
CC(CNC(=O)C1CCCCC1C(=O)O)c1ccccc1 (stereo not drawn)	0.02	i	i	i	i	-9.0
SMILES	Kir21 block	KCNK9 inh	KCNQ1 pot	KCNQ1 block	KCNK3 block	hERG protect
CCOC(=O)C1=C(C)N=C2SCCC(=O)N2C1c1cc(Br)ccc1OC (stereo not drawn)	-1.58	i	i	i	i	-4.7
CNC[C@H](O)c1cccc(O)c1	-0.21	i	i	i	i	-4.4
CCOC(=O)C1CCN(C(=O)Nc2c(-c3ccccc3)noc2C)CC1	-1.78	i	i	i	i	-4.3
CN1CCN(C(c2cccc(Cl)c2)c2ccccc2Cl)CC1 (stereo not drawn)	-4.4*	i	i	i	i	-15.5
CCOc1ccc(NC(=O)c2ccc(NC(=O)CSc3nc4ccccc4c(=O)[nH]3)cc2)cc1	-1.47	i	i	i	i	4.7*
CC(C)C[C@H](NC(=O)c1nc[nH]c1C(=O)NCC(=O)OC(C)(C)C)C(=O)OCc1ccccc1	0.21	i	i	i	i	-7.5
CCCc1ccc(/C=C2\C(=O)c3ccccc3C(O)=C2C(=O)OCC)cc1	-1.83	i	8*	i	nt	-8.9
O=C(Nc1cccc([N+](=O)[O-])c1)Nc1cccs1	1.19	i	i	8*	i	-31.9
CCc1nc(N=C(N)N)nc2ccccc12	-0.02	i	i	i	nt	-1.9
O=C(CN(C(=O)c1csnn1)c1ccc(Br)cc1)NC1CCCCC1	-0.01	i	i	i	i	-5.8
Cc1coc2cc3oc(=O)c(CCC(=O)N4C[C@H]5C[C@@H](C4)c4cccc(=O)n4C5)c(C)c3cc12	-1.51	i	i	i	i	-5.9
O=C(c1cc2cc(Br)ccc2o1)N1CCN(c2ccccc2)CC1	0.3	i	i	i	i	-8.5
CCSc1nc2sc3c(c2c(=O)n1-c1ccccc1)CCN(C(C)C)C3	-0.99	i	i	i	i	-5.4
COc1cc(-c2nc3ccc(N4CCN(C)CC4)cc3[nH]2)cc(OC)c1OC	0.84	i	i	i	i	5.5*
CSc1ccc(/C=N/n2c(Cc3ccc(Br)cc3)n[nH]c2=S)cc1	0.01	i	i	i	i	154.6*
COc1cc(N=Nc2ccc(C(=O)N(C)C)cc2)c(C)cc1N	nt	nt	nt	nt	i	nt
Nc1nc(=S)[nH]c2c1C1(CCCC1)Cc1ccccc1-2	-1.52	i	i	i	i	6.1*
CSc1nc2c(c(=O)[nH]1)C(c1ccc(F)cc1)CC(=O)N2 (stereo not drawn)	-0.14	i	i	i	i	11.6*
CCOC(=O)c1c(NC(=O)c2nn(CC)cc2Br)c(C#N)cn1-c1ccccc1	-0.78	i	i	i	-10.8*	-5.0
O=C(C1=C[C@@H](c2ccc(C(F)(F)F)cc2)C[C@@H](OCCCCO)O1)N1CCN(Cc2ccccc2)CC1	-1.04	i	i	i	i	-12.2
O=C1CC2(CCN(C(=O)c3ccc(Br)cc3)CC2)Oc2ccccc21	0.07	i	i	i	i	-10.8
Cc1onc(-c2c(Cl)cccc2Cl)c1C(=O)ONC(=O)c1ccccc1	-5.24*	i	i	i	i	-7.9
CCCCNC(=O)O[C@H]1C[C@@H]2CCN3C(=O)CCC(C)(C)[C@H](C1)[C@H]23	-0.81	i	i	i	i	-4.2
CC(C)C[C@@H](CO)N1CCN(CC(C)C)CCC1=O	2.09	i	i	i	i	5.7*
